# Assay results as given in ChEMBL document CHEMBL4431325, “Design and Synthesis of Orally Bioavailable 4-Methyl Heteroaryldihydropyrimidine Based Hepatitis B Virus (HBV) Capsid Inhibitors” (J Med Chem, 2016).
# Legend:
# [1] = Intrinsic clearance in mouse liver microsomes at 1 uM preincubated for 10 mins followed by NADPH addition measured up to 30 mins by LC-MS/MS analysis; format: ADME, Microsome; conditions: read-out: CLH
# [2] = Intrinsic clearance in human liver microsomes at 1 uM preincubated for 10 mins followed by NADPH addition measured up to 30 mins by LC-MS/MS analysis; format: ADME, Microsome; conditions: read-out: CLH
# [3] = Oral bioavailability in CD-1 mouse plasma administered as single dose by LC-MS/MS analysis; format: ADME, organism-based
# Outline: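 CD-1 mice (18-25 g) were used, with three mice per time point. The i.v. dose (5 mg/kg) was given in 6% Solutol/ethanol (1:1) plus 94% saline, and the oral dose (50 mg/kg) in 1% RC591. Blood was sampled at nine (i.v.) or eight (p.o.) time points into heparin. Plasma was analysed by LC-MS/MS, and parameters including F were derived noncompartmentally.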
# [4] = Drug metabolism in human liver microsomes assessed as aromatization of dihydropyrimidine core at 1 uM preincubated for 10 mins followed by NADPH addition measured up to 30 mins by LC-MS/MS analysis; format: ADME, Microsome; conditions: 0.5 h
# [5] = Drug metabolism in mouse liver microsomes assessed as aromatization of dihydropyrimidine core at 1 uM preincubated for 10 mins followed by NADPH addition measured up to 30 mins by LC-MS/MS analysis; format: ADME, Microsome; conditions: 0.5 h
# [6] = Stability in CD-1 mouse liver by LC-MS/MS analysis; format: ADME, tissue-based
# [7] = Cmax in CD-1 mouse plasma at 5 mg/kg, iv administered as single dose by LC-MS/MS analysis; format: ADME, organism-based; parameters: dose 5 mg/kg, route intravenous
# [8] = Cmax in CD-1 mouse plasma at 50 mg/kg, po administered as single dose by LC-MS/MS analysis; format: ADME, organism-based; parameters: dose 50 mg/kg, route oral
# [9] = Clearance in CD-1 mouse plasma at 5 mg/kg, iv administered as single dose by LC-MS/MS analysis; format: ADME, organism-based
# [10] = Volume of distribution at steady state in CD-1 mouse plasma at 5 mg/kg, iv administered as single dose by LC-MS/MS analysis; format: ADME, organism-based; conditions: read-out: Vdss
# [11] = Half life in CD-1 mouse plasma at 5 mg/kg, iv administered as single dose by LC-MS/MS analysis; format: ADME, organism-based
# [12] = Half life in CD-1 mouse plasma at 50 mg/kg, po administered as single dose by LC-MS/MS analysis; format: ADME, organism-based
# [13] = AUC (0 to t) in CD-1 mouse plasma at 5 mg/kg, iv administered as single dose by LC-MS/MS analysis; format: ADME, organism-based; conditions: in vivo
# [14] = AUC (0 to t) in CD-1 mouse plasma at 50 mg/kg, po administered as single dose by LC-MS/MS analysis; format: ADME, organism-based; conditions: in vivo
# [15] = Cmax in CD-1 mouse liver at 50 mg/kg, po administered as single dose by LC-MS/MS analysis; format: ADME, organism-based; parameters: dose 50 mg/kg, route oral
# [16] = AUC (0 to t) in CD-1 mouse liver at 50 mg/kg, po administered as single dose by LC-MS/MS analysis; format: ADME, organism-based; conditions: in vivo
# [17] = Oral bioavailability in CD-1 mouse plasma at 50 mg/kg administered as single dose by LC-MS/MS analysis; format: ADME, organism-based
# [18] = Drug uptake in CD-1 mouse lung at 5 mg/kg, iv or 50 mg/kg, po administered as single dose by LC-MS/MS analysis; format: ADME, organism-based; conditions: in vivo
# [19] = Drug uptake in CD-1 mouse heart at 5 mg/kg, iv or 50 mg/kg, po administered as single dose by LC-MS/MS analysis; format: ADME, organism-based; conditions: in vivo
# [20] = Drug uptake in CD-1 mouse brain at 5 mg/kg, iv or 50 mg/kg, po administered as single dose by LC-MS/MS analysis; format: ADME, organism-based; conditions: in vivo
# in vivo = conditions: CD-1, mouse, other tissue, po, 50 mg/kg
compound,measurement,setting,value
COC(=O)C1=C(CN2CCNC(=O)C2)NC(c2nccs2)=NC1(C)c1ccc(F)cc1 (stereo unspecified),CLint scaled at 1 µM,[1],81 mL/min/kg
COC(=O)C1=C(CN2CCC(F)(F)C2)NC(c2nccs2)=NC1(C)c1ccc(F)cc1 (stereo unspecified),CLint scaled at 1 µM,[1],89 mL/min/kg
COC(=O)C1=C(CN2CCCC(F)(F)C2)NC(c2nccs2)=NC1(C)c1ccc(F)cc1 (stereo unspecified),CLint scaled at 1 µM,[1],89 mL/min/kg
COC(=O)C1=C(CN2CCOC[C@@H]2C(=O)O)NC(c2nccs2)=N[C@@]1(C)c1ccc(F)cc1,CLint scaled at 1 µM,[1],61 mL/min/kg
COC(=O)C1=C(CN2CC(F)(F)C[C@H]2C(=O)OC)NC(c2nccs2)=N[C@@]1(C)c1ccc(F)cc1,CLint scaled at 1 µM,[1],90 mL/min/kg
same,CLint scaled at 1 µM,[2],23 mL/min/kg
COC(=O)C1=C(CN2CCOC[C@H]2C(=O)O)NC(c2nccs2)=N[C@@]1(C)c1ccc(F)cc1,CLint scaled at 1 µM,[1],80 mL/min/kg
same,CLint scaled at 1 µM,[2],4.1 mL/min/kg
COC(=O)C1=C(CN2CCCS2(=O)=O)NC(c2nccs2)=NC1(C)c1ccc(F)cc1 (stereo unspecified),CLint scaled at 1 µM,[1],79 mL/min/kg
CC1(c2ccc(F)cc2)N=C(c2nccs2)NC(CN2CCOCC2)=C1C(N)=O (stereo unspecified),CLint scaled at 1 µM,[1],59 mL/min/kg
COC(=O)C1=C(CN2CCC(O)C2)NC(c2nccs2)=NC1(C)c1ccc(F)cc1 (stereo unspecified),CLint scaled at 1 µM,[1],83 mL/min/kg
COC(=O)C1=C(COCC(F)(F)F)NC(c2nccs2)=NC1(C)c1ccc(F)cc1 (stereo unspecified),CLint scaled at 1 µM,[1],81 mL/min/kg
COC(=O)C1=C(CN2CCOCC2=O)NC(c2nccs2)=NC1(C)c1ccc(F)cc1 (stereo unspecified),CLint scaled at 1 µM,[1],80 mL/min/kg
COC(=O)C1=C(CN2CCOCC2)NC(c2nccs2)=N[C@@]1(C)c1ccc(F)cc1,CLint scaled at 1 µM,[1],81 mL/min/kg
same,bioavailability,[3],1.5%
CC1(c2ccc(F)cc2)N=C(c2nccs2)NC(CN2CCOCC2)=C1c1ncco1 (stereo unspecified),CLint scaled at 1 µM,[1],89 mL/min/kg
COC(=O)C1=C(CN2CCC(O)CC2)NC(c2nccs2)=NC1(C)c1ccc(F)cc1 (stereo unspecified),CLint scaled at 1 µM,[1],81 mL/min/kg
COC(=O)C1=C(C)NC(c2nccs2)=NC1(C)c1ccc(S(C)(=O)=O)cc1 (stereo unspecified),CLint scaled at 1 µM,[1],57 mL/min/kg
COC(=O)C1=C(COC2CCOC2)NC(c2nccs2)=NC1(C)c1ccc(F)cc1 (stereo unspecified),CLint scaled at 1 µM,[1],79 mL/min/kg
COC(=O)C1=C(COC(C(=O)O)C(F)(F)F)NC(c2nccs2)=NC1(C)c1ccc(F)cc1 (stereo unspecified),CLint scaled at 1 µM,[1],24 mL/min/kg
COC(=O)C1=C(CN2CCC[C@@H]2C(=O)O)NC(c2nccs2)=N[C@@]1(C)c1ccc(F)cc1,CLint scaled at 1 µM,[1],60 mL/min/kg
COC(=O)C1=C(CN2CCC[C@H]2C(=O)O)NC(c2nccs2)=N[C@@]1(C)c1ccc(F)cc1,CLint scaled at 1 µM,[1],14 mL/min/kg
same,CLint scaled at 1 µM,[2],2.3 mL/min/kg
COC(=O)C1=C(CN2CCS(=O)(=O)CC2)NC(c2nccs2)=NC1(C)c1ccc(F)cc1 (stereo unspecified),CLint scaled at 1 µM,[1],66 mL/min/kg
COC(=O)C1=C(CN2CCOCC2(C)C)NC(c2nccs2)=NC1(C)c1ccc(F)cc1 (stereo unspecified),CLint scaled at 1 µM,[1],88 mL/min/kg
COC(=O)C1=C(CN(C)C2(C(=O)O)CC2)NC(c2nccs2)=NC1(C)c1ccc(F)cc1 (stereo unspecified),CLint scaled at 1 µM,[1],42 mL/min/kg
COC(=O)C1=C(CN2CC(OC)C2)NC(c2nccs2)=NC1(C)c1ccc(F)cc1 (stereo unspecified),CLint scaled at 1 µM,[1],88 mL/min/kg
CC(C)OC(=O)C1=C(CN2CCOCC2)NC(c2nccs2)=NC1(C)c1ccc(F)cc1 (stereo unspecified),CLint scaled at 1 µM,[1],88 mL/min/kg
COC(=O)C1=C(CN2CCOCC2)NC(c2nccs2)=N[C@@]1(C)c1ccc(F)c(F)c1,CLint scaled at 1 µM,[1],89 mL/min/kg
COC(=O)C1=C(Cn2ccnc2)NC(c2nccs2)=NC1(C)c1ccc(F)cc1 (stereo unspecified),CLint scaled at 1 µM,[1],69 mL/min/kg
COC(=O)C1=C(CN2CCC(C(F)(F)F)C2)NC(c2nccs2)=NC1(C)c1ccc(F)cc1 (stereo unspecified),CLint scaled at 1 µM,[1],88 mL/min/kg
COC(=O)C1=C(CN2CCNCC2)NC(c2nccs2)=NC1(C)c1ccc(F)cc1 (stereo unspecified),CLint scaled at 1 µM,[1],39 mL/min/kg
COC(=O)C1=C(C)NC(c2nccs2)=NC1(C)c1ccc(F)c(F)c1 (stereo unspecified),CLint scaled at 1 µM,[1],83 mL/min/kg
CNC(=O)C1=C(CN2CCOCC2)NC(c2nccs2)=NC1(C)c1ccc(F)cc1 (stereo unspecified),CLint scaled at 1 µM,[1],77 mL/min/kg
CC1(c2ccc(F)cc2)N=C(c2nccs2)NC(CN2CCOCC2)=C1C#N (stereo unspecified),CLint scaled at 1 µM,[1],79 mL/min/kg
COC(=O)C1=C(CN2CCC(F)(F)CC2)NC(c2nccs2)=NC1(C)c1ccc(F)cc1 (stereo unspecified),CLint scaled at 1 µM,[1],88 mL/min/kg
COC(=O)C1=C(CN2CC3CC2CO3)NC(c2nccs2)=NC1(C)c1ccc(F)cc1 (stereo unspecified),CLint scaled at 1 µM,[1],84 mL/min/kg
COC(=O)C1=C(CN2CCCCC2)NC(c2nccs2)=NC1(C)c1ccc(F)cc1 (stereo unspecified),CLint scaled at 1 µM,[1],88 mL/min/kg
COC(=O)C1=C(C)NC(c2nccs2)=NC1(C)c1ccc(Cl)cc1 (stereo unspecified),CLint scaled at 1 µM,[1],85 mL/min/kg
COC(=O)C1=C(C)NC(c2ncc(F)cc2F)=N[C@H]1c1ccc(F)cc1Cl,Drug metabolism,[4],Metabolite_Detected
same,Drug metabolism,[5],Metabolite_Detected
same,Stability,[6],Unstable
COC(=O)C1=C(C)NC(c2nccs2)=NC1(C)c1ccc(C#N)cc1 (stereo unspecified),CLint scaled at 1 µM,[1],75 mL/min/kg
COC(=O)C1=C(CN2CC(F)(F)C[C@H]2C(=O)O)NC(c2nccs2)=N[C@@]1(C)c1ccc(F)cc1,CLint scaled at 1 µM,[1],84 mL/min/kg
same,Cmax,[7],12400 ng/mL
same,Cmax,[8],2470 ng/mL
same,CLint scaled at 1 µM,[2],12 mL/min/kg
same,clearance,[9],55.3 mL/min/kg
same,Vd,[10],0.22 L/kg
same,half-life,[11],10.8 min
same,half-life,[12],48 min
same,AUCt,[13],1500 µg/L/h
same,AUCt,[14],5420 µg/L/h
same,Cmax,[15],41200 ng/mL
same,AUCt,[16],107000 µg/L/h
same,bioavailability,[17],36%
same,Drug uptake,[18],Not Active
same,Drug uptake,[19],Not Active
same,Drug uptake,[20],Not Active
same,Kp,in vivo,20
CC1(c2ccc(F)cc2)N=C(c2nccs2)NC(CN2CCOCC2)=C1C(=O)O (stereo unspecified),CLint scaled at 1 µM,[1],6 mL/min/kg
